The values that follow come from ChEMBL document CHEMBL1641438, “In vitro efficacy of 7-benzylamino-1-isoquinolinamines against Plasmodium falciparum related to the efficacy of chalcones” (Bioorg Med Chem Lett, 2011).

The structures appear in SMILES notation. Calls of active or inactive are those of the source. The calls are words filed in the database; no cut-off is given here.

For test [1], the system named is Plasmodium falciparum. Description: Resistance index, ratio of IC50 for chloroquine-resistant, mefloquine-sensitive Plasmodium falciparum W2 to IC50 for mefloquine-resistant, chloroquine-sensitive Plasmodium falciparum D6. Type of test: functional.
Test [2] deals with Plasmodium falciparum. Description: Resistance index, ratio of IC50 for Plasmodium falciparum multidrug-resistant TM91C235 to IC50 for mefloquine-resistant, chloroquine-sensitive Plasmodium falciparum D6. Type of test: functional.
The test system of test [3] is Plasmodium falciparum. Description: Antimalarial activity against multidrug-resistant Plasmodium falciparum TM91C235 assessed as inhibition of [3H]hypoxanthine uptake. The test is classed as functional, organism-based.
For test [4], the system named is Plasmodium falciparum. Description: Antimalarial activity against chloroquine-resistant, mefloquine-sensitive Plasmodium falciparum W2 assessed as inhibition of [3H]hypoxanthine uptake. The test is classed as functional, organism-based.
Test [5] relates to Plasmodium falciparum. Description: Antimalarial activity against mefloquine-resistant, chloroquine-sensitive Plasmodium falciparum D6 assessed as inhibition of [3H]hypoxanthine uptake. Type of test: functional, organism-based.
The test system of test [6] is Plasmodium falciparum. The experiment in a line: Antimalarial activity against mefloquine-resistant, chloroquine-sensitive Plasmodium falciparum D6 assessed as inhibition of [3H]hypoxanthine uptake in presence of 1 mM folinic acid. The test is classed as functional, organism-based. The essentials: (§1)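 Folinic acid reversal assay, adapted from a folic acid reversal method and run in normal plasma, to rule out DHFR inhibition. Parasite growth inhibition (IC50) is measured with 1 mM folinic acid present and compared with the IC50 obtained without folinic acid.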

Test [7] has as its system Plasmodium falciparum. Description: Antimalarial activity against multidrug-resistant Plasmodium falciparum TM91C235 assessed as inhibition of [3H]hypoxanthine uptake in presence of 1 mM folinic acid. Type of test: functional, organism-based. The essentials:
as §1

Regarding `Nc1nc(N)c2cc(NCc3cccc(Br)c3)ccc2n1`, the “Ratio IC50” value came to 14.6 with Plasmodium falciparum [1] and 147 in the test with Plasmodium falciparum [2]. The values for the half-inhibitory concentration (IC50) in the test on Plasmodium falciparum [3], in the test with Plasmodium falciparum [4] and in the test on Plasmodium falciparum [5] were 20.8 nM, 2.08 nM and less than 0.142 nM, respectively.
Regarding `Cl.Cl.Cl.Nc1nccc2ccc(NCc3ccc(Cl)cc3)cc12`, the figures for the “Ratio IC50” value with Plasmodium falciparum [1] and with Plasmodium falciparum [2] were 5.67 and 2.78, respectively. In addition, the results for the IC50 with Plasmodium falciparum [3], in the test on Plasmodium falciparum [4] and in the test on Plasmodium falciparum [5] were 205 nM, 417 nM and 73.6 nM, respectively. The result in the test with Plasmodium falciparum [6] and with Plasmodium falciparum [7] was Active.
For `Cl.Cl.Cl.Nc1nccc2ccc(NCc3cccc(Cl)c3)cc12`, the “Ratio IC50” value in the test with Plasmodium falciparum [1] amounted to 5.55; with Plasmodium falciparum [2], 2.44. Also, the concentration for half-maximal inhibition (IC50) (in general, the midpoint of a concentration-inhibition curve) with Plasmodium falciparum [3] is 158 nM; in the test on Plasmodium falciparum [4], 359 nM; with Plasmodium falciparum [5] it was 64.8 nM. Further, the result in the test on Plasmodium falciparum [6] and in the test on Plasmodium falciparum [7] was Active.
`Cl.Cl.Nc1nccc2ccc(NCc3cccc(C(F)(F)F)c3)cc12`: the “Ratio IC50” value in the test on Plasmodium falciparum [1] was 5.2; in the test with Plasmodium falciparum [2] it was 1.44. For the same molecule, the IC50 in the test on Plasmodium falciparum [3] was 71.9 nM; in the test with Plasmodium falciparum [4], 260 nM; in the test with Plasmodium falciparum [5], 50.1 nM.
With `CCN(CC)CCCC(C)Nc1ccnc2cc(Cl)ccc12` (configuration not stated), the result in the test on Plasmodium falciparum [6] and in the test on Plasmodium falciparum [7] was Active.
Consider `Cl.Cl.Nc1nccc2ccc(NCc3cccc(Br)c3)cc12`, for which the “Ratio IC50” value in the test with Plasmodium falciparum [1] is 4.09; in the test on Plasmodium falciparum [2], 1.38. Further, the concentration for half-maximal inhibition (IC50) is 142 nM in the test with Plasmodium falciparum [3], 421 nM in the test with Plasmodium falciparum [4] and 103 nM in the test on Plasmodium falciparum [5].
For `Cl.Cl.Nc1nccc2ccc(NCc3ccccc3)cc12` the same measures were 6.59, 2.29, 486 nM, 1400 nM and 212 nM.
For `Cl.Cl.Cl.Cl.Nc1nccc2ccc(NCc3ccc(Cl)c(Cl)c3)cc12` the same measures were 6.58, 1.6, 111 nM, 455 nM and 69.1 nM.
For the molecule `CCc1nc(N)nc(N)c1-c1ccc(Cl)cc1`, the result in the test with Plasmodium falciparum [6] and in the test with Plasmodium falciparum [7] was inactive.
For the molecule `OC(c1cc(C(F)(F)F)nc2c(C(F)(F)F)cccc12)C1CCCCN1` (configuration not stated) [MEFLOQUINE], the “Ratio IC50” value with Plasmodium falciparum [1] stood at 0.289; in the test on Plasmodium falciparum [2], 1.85. In addition, the values for the IC50 in the test on Plasmodium falciparum [3] and in the test with Plasmodium falciparum [5] were 37.4 nM and 20.1 nM, respectively.
